ChEMBL document CHEMBL2401714, “New linezolid-like 1,2,4-oxadiazoles active against Gram-positive multiresistant pathogens” (Eur J Med Chem, 2013)
Values after ≈ are worked out from the molar mass of the structure shown.

Columns and labels:
[1] = test system: Staphylococcus aureus; test: Antibacterial activity against methicillin-susceptible Staphylococcus aureus M923 assessed as growth inhibition after 18 to 24 hrs by broth microdilution method; format: functional
Outline: (§1)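 CLSI broth microdilution against S. aureus isolates. Two-fold serial dilutions were made in Mueller-Hinton broth, with DMSO as the compound solvent. An equal volume of inoculum (1 × 10⁶ CFU/mL) was added to each well. MIC was taken as the lowest concentration giving no visible turbidity of the medium.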

[2] = test system: Staphylococcus aureus; test: Antibacterial activity against methicillin-resistant Staphylococcus aureus F511 assessed as growth inhibition after 18 to 24 hrs by broth microdilution method; format: functional
Outline: (§2)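 CLSI broth microdilution: serial 2-fold dilutions of each compound in Mueller-Hinton broth, with DMSO as solvent. An equal volume of inoculum (1 × 10⁶ CFU/mL) is added to each well holding the dilutions. MIC is the lowest concentration causing no visible turbidity. Values are expressed in […]. Clinical MRSA collection isolates 433 and F511, and reference strain Mu50.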

[3] = test system: Staphylococcus aureus; test: Antibacterial activity against methicillin-resistant Staphylococcus aureus 433 assessed as growth inhibition after 18 to 24 hrs by broth microdilution method; format: functional; outline: as §2
[4] = test system: Staphylococcus aureus; test: Antibacterial activity against methicillin-resistant Staphylococcus aureus ATCC 700699 assessed as growth inhibition after 18 to 24 hrs by broth microdilution method; format: functional; outline: as §2
[5] = test system: Staphylococcus aureus; test: Antibacterial activity against methicillin-susceptible Staphylococcus aureus ATCC 29213 assessed as growth inhibition after 18 to 24 hrs by broth microdilution method; format: functional; outline: as §1
[6] = Cytotoxicity against porcine PK-15 cells assessed as reduction of cell viability at 25 to 200 ug/ml by MTT assay; format: cell-based, Sus scrofa; settings: pig
Outline: (§3)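 Cells were exposed to increasing compound concentrations, with a DMSO solvent control. HepG2 and HaCaT were grown in DMEM, and PK15 in DMEM/M199 (1:1), all with 10% heat-inactivated fetal serum. MTT (5 mg/mL stock, 1.2 mM final) was added for 1 h 30 min at 37 °C. The reaction was stopped with 90% ethanol, cells were spun at 800 × g for 10 min, and A570 was read. Values are means ± S.E. of 3 experiments run in triplicate.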

[7] = test system: HepG2; test: Cytotoxicity against human HepG2 cells assessed as reduction of cell viability at 400 ug/ml by MTT assay relative to control; format: cell-based; outline: as §3
[8] = test system: HepG2; test: Cytotoxicity against human HepG2 cells assessed as reduction of cell viability at 50 ug/ml by MTT assay; format: cell-based; outline: as §3
[9] = test system: HaCaT; test: Cytotoxicity against human HaCaT cells assessed as cell death at 200 to 400 ug/ml by MTT assay relative to control; format: cell-based; outline: as §3
[10] = Cytotoxicity against porcine PK-15 cells assessed as reduction of cell viability at 5 ug/ml by MTT assay relative to control; format: cell-based, Sus scrofa; settings: pig; outline: as §3
[11] = test system: HepG2; test: Cytotoxicity against human HepG2 cells assessed as reduction of cell viability at 5 to 400 ug/ml by MTT assay; format: cell-based; outline: as §3
[12] = test system: HaCaT; test: Cytotoxicity against human HaCaT cells assessed as induction of cell death at => 25 ug/ml by MTT assay relative to control; format: cell-based; outline: as §3
[13] = test system: HaCaT; test: Cytotoxicity against human HaCaT cells assessed as reduction of cell viability at 5 ug/ml by MTT assay; format: cell-based; outline: as §3
[14] = Cytotoxicity against porcine PK-15 cells assessed as reduction of cell viability at 100 ug/ml by MTT assay relative to control; format: cell-based, Sus scrofa; settings: pig; outline: as §3
[15] = Cytotoxicity against porcine PK-15 cells assessed as reduction of cell viability at 200 to 400 ug/ml by MTT assay relative to control; format: cell-based, Sus scrofa; settings: pig; outline: as §3
[16] = Cytotoxicity against porcine PK-15 cells assessed as reduction of cell viability by MTT assay; format: cell-based, Sus scrofa; settings: pig; outline: as §3
[17] = Cytotoxicity against porcine PK-15 cells assessed as reduction of cell viability at 5 to 400 ug/ml by MTT assay; format: cell-based, Sus scrofa; settings: pig; outline: as §3

Row | Structure (SMILES) | MIC [1] | MIC [2] | MIC [3] | MIC [4] | MIC [5] | also measured
1 | Cc1noc(-c2ccc(N3CC(CI)OC3=O)cc2F)n1 (racemic) | > 50 µg/mL | > 50 µg/mL | 50 µg/mL (≈ 124 µM) | 50 µg/mL (≈ 124 µM) | > 50 µg/mL | 
2 | Cc1noc(-c2ccc(N3CC(CN=[N+]=[N-])OC3=O)cc2)n1 (racemic) | > 50 µg/mL | > 50 µg/mL | > 50 µg/mL | > 50 µg/mL | > 50 µg/mL | 
3 | CC(=S)NCC1CN(c2ccc(-c3nc(C)no3)c(F)c2)C(=O)O1 (racemic) | 1.6 µg/mL (≈ 4.57 µM) | 1.6 µg/mL (≈ 4.57 µM) | 0.8 µg/mL (≈ 2.28 µM) | ≤ 0.4 µg/mL | 1.6 µg/mL (≈ 4.57 µM) | Activity [6]: Toxic; Activity [7]: 40%; Activity [8]: Toxic; Activity [9]: > 50%; Activity [10]: < 10%
4 | Cc1noc(-c2ccc(N3CC(Cn4cccn4)OC3=O)cc2)n1 (racemic) | > 50 µg/mL | > 50 µg/mL | > 50 µg/mL | > 50 µg/mL | > 50 µg/mL | 
5 | Cc1noc(-c2ccc(N3CC(CI)OC3=O)cc2)n1 (racemic) | > 50 µg/mL | 50 µg/mL (≈ 130 µM) | 25 µg/mL (≈ 64.9 µM) | 50 µg/mL (≈ 130 µM) | > 50 µg/mL | 
6 | Cc1noc(-c2ccc(N3CC(Cn4cccn4)OC3=O)cc2F)n1 (racemic) | > 50 µg/mL | > 50 µg/mL | > 50 µg/mL | > 50 µg/mL | > 50 µg/mL | 
7 | Cc1noc(-c2ccc(N3CC(Cn4ccnc4)OC3=O)cc2)n1 (racemic) | > 50 µg/mL | > 50 µg/mL | > 50 µg/mL | > 50 µg/mL | > 50 µg/mL | 
8 | Cc1noc(-c2ccc(N3CC(Cn4ccnc4)OC3=O)cc2F)n1 (racemic) | > 50 µg/mL | > 50 µg/mL | > 50 µg/mL | > 50 µg/mL | > 50 µg/mL | 
9 | Cc1noc(-c2ccc(N3CC(Cn4cncn4)OC3=O)cc2F)n1 (racemic) | > 50 µg/mL | > 50 µg/mL | > 50 µg/mL | > 50 µg/mL | > 50 µg/mL | 
10 | Cc1noc(-c2ccc(N3CC(Cn4cncn4)OC3=O)cc2)n1 (racemic) | > 50 µg/mL | > 50 µg/mL | > 50 µg/mL | > 50 µg/mL | > 50 µg/mL | 
11 | Cc1noc(-c2ccc(N3CC(CN=[N+]=[N-])OC3=O)cc2F)n1 (racemic) | > 50 µg/mL | > 50 µg/mL | > 50 µg/mL | > 50 µg/mL | > 50 µg/mL | 
12 | CC(=S)NCC1CN(c2ccc(-c3nc(C)no3)cc2)C(=O)O1 (racemic) | 1.6 µg/mL (≈ 4.81 µM) | 1.6 µg/mL (≈ 4.81 µM) | 1.6 µg/mL (≈ 4.81 µM) | ≤ 0.4 µg/mL | 3.13 µg/mL (≈ 9.42 µM) | Activity [11]: Toxic; Activity [12]: > 60%; Activity [13]: Toxic; Activity [14]: 70%; Activity [15]: > 90%; Activity [16]: Dose-dependent effect
13 | CC(=O)NC[C@H]1CN(c2ccc(N3CCOCC3)c(F)c2)C(=O)O1 [LINEZOLID] | 3.13 µg/mL (≈ 9.28 µM) | 3.13 µg/mL (≈ 9.28 µM) | 1.6 µg/mL (≈ 4.74 µM) | 0.8 µg/mL (≈ 2.37 µM) | ≤ 0.4 µg/mL | Activity [9]: Toxic; Activity [17]: Non-toxic; Activity [11]: Non-toxic
14 | CC(=O)NCC1CN(c2ccc(-c3nc(C)no3)cc2)C(=O)O1 (racemic) | 6.25 µg/mL (≈ 19.8 µM) | 12.5 µg/mL (≈ 39.5 µM) | 1.6 µg/mL (≈ 5.06 µM) | 6.25 µg/mL (≈ 19.8 µM) | 12.5 µg/mL (≈ 39.5 µM) | 
15 | CC(=O)NCC1CN(c2ccc(-c3nc(C)no3)c(F)c2)C(=O)O1 (racemic) | 6.25 µg/mL (≈ 18.7 µM) | 12.5 µg/mL (≈ 37.4 µM) | 1.6 µg/mL (≈ 4.79 µM) | 6.25 µg/mL (≈ 18.7 µM) | 12.5 µg/mL (≈ 37.4 µM) | 
